This is an account of results in publication PMC5607115 (ACS chemical neuroscience, 2017).

A short description of data set [1]: liver microsomal stability. In kind it is in vitro ADME. Conditions: Sprague-Dawley, rat, liver microsomes. In short, it runs like this:
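Sprague-Dawley rat liver microsomes in PBS with compound (0.5 µL of 2 mM DMSO stock) were preincubated 5 min at 37 °C. NADPH (10 mM stock) was added, then 60 min at 37 °C. Quenched with ice-cold CH3CN, centrifuged, quantified by LC-MS/MS as % peak area 60 vs 0 min. At least triplicate; verapamil positive control.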

A short description of data set [2]: pH stability in buffer solutions. Particulars: 60 min. Format: physicochemical. In short, it runs like this: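 A DMSO stock (0.25 µmol/mL) was diluted 50 µL into 950 µL of 20 mM buffer: phosphate pH 7.4, boric acid-KCl-NaOH pH 9.4, or sodium acetate-KCl-HCl pH 5.0. Samples were held 1 h at 37 °C, and unchanged compound was measured by reversed-phase HPLC (CH3CN/H2O + 0.1% TFA).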

In another data set the target is human mGlu3 (Homo sapiens, UniProt Q14832). Nature of the data set: thallium flux GIRK functional assay, human mGlu3. In kind it is cell-based. Particulars: for selectivity for mGlu2 over mGlu3: thallium flux GIRK assays. In short, it runs like this: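 HEK cells stably co-expressing GIRK and human mGlu3 (puromycin-selected polyclonal line) were plated overnight and loaded with FluoZin2-AM (330 nM final) for 1 h at RT. Compound (0.3% DMSO final) was preincubated ~1 h at RT, then thallium buffer with a full glutamate concentration-response was added. The 5–15 s fluorescence slope, normalised to vehicle and maximal agonist, was fitted to a four-parameter logistic equation.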

A further data set can be described thus: LogP, shake flask method. Format: physicochemical. Conditions: n-octanol/water. In short, it runs like this:
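Test compound (50 µL of 20 µM DMSO stock) was mixed with mutually pre-saturated n-octanol and water (475 µL each), vortexed 1 min and shaken overnight at 37 °C. Each phase was quantified by LC-MS/MS, and LogP was taken as log of the octanol/water amount ratio. Run in triplicate.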

The next data set concerns the target human mGlu2 (Homo sapiens, UniProt Q14416). Nature of the data set: thallium flux GIRK functional assay, human mGlu2. Format: cell-based.
The target of data set [3] is mGlu2 (Rattus norvegicus, UniProt P31421). Nature of the data set: in vitro autoradiography on rat brain sections. In kind it is binding.
For data set [4] the following is noted: mice.
The conditions of data set [5]: rat.
For data set [6] the following is noted: cited from earlier work.
The next data set relates to major CNS targets. Nature of the data set: GPCRome assays. In kind it is cell-based. Particulars: NIH PDSP.
A further data set has as its system other mGlu receptors. Nature of the data set: activity towards other mGlu receptors. Conditions: test concentration of 30 µM.
Data set [7] in a line: PET imaging in normal rat brain. Format: in vivo, Sprague-Dawley rats. Conditions: unlabeled QCA 1 mg/kg, self-blocking.
Data set [8] relates to mGlu2. Conditions: cited from earlier work.

Read-outs that look alike come from different tables or passages of the source.

human mGlu3, sequence (Q14832 23-879): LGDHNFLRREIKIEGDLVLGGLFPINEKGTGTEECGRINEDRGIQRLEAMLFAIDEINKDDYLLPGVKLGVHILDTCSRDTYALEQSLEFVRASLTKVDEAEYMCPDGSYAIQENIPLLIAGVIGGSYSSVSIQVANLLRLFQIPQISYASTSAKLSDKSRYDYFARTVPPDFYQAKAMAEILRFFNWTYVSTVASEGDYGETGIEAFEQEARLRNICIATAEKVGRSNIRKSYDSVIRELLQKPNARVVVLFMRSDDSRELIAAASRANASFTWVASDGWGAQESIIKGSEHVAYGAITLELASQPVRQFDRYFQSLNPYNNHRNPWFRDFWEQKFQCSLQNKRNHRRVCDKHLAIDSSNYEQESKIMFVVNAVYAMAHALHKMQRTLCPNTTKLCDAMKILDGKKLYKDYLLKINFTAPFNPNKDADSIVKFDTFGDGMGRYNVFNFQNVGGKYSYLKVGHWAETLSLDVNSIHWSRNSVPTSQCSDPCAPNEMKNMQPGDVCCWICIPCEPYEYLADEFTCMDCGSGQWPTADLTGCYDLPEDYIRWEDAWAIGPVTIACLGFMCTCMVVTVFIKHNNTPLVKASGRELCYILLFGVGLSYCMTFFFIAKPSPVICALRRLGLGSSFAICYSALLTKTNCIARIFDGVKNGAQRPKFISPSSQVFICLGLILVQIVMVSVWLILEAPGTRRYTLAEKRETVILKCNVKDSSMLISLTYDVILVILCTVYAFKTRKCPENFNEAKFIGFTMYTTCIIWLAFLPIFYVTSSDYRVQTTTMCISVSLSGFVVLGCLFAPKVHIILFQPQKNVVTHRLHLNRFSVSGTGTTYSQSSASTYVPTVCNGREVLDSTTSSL
human mGlu2, sequence (Q14416 19-872): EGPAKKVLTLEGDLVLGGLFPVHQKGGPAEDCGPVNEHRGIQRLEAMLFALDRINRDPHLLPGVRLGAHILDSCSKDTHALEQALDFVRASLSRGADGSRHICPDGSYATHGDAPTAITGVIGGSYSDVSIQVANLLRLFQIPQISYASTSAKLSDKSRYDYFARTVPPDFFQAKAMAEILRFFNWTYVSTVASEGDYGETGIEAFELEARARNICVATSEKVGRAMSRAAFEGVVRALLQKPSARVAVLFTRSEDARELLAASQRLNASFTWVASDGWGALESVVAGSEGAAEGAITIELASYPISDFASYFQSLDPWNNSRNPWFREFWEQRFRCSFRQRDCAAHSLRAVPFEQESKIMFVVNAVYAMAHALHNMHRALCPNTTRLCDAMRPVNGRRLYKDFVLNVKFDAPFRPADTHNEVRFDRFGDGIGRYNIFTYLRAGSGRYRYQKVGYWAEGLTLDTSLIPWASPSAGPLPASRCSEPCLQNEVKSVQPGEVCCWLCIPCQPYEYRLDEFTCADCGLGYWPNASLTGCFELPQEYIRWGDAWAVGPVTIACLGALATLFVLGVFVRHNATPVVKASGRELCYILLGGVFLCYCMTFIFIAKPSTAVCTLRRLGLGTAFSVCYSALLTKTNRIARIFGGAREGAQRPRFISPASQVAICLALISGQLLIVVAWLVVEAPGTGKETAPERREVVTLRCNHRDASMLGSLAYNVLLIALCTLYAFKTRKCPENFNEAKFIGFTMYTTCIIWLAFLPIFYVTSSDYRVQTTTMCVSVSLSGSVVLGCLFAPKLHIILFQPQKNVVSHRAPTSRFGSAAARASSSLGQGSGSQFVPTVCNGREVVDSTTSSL
mGlu2 (Rattus norvegicus, UniProt P31421), sequence (P31421 19-872): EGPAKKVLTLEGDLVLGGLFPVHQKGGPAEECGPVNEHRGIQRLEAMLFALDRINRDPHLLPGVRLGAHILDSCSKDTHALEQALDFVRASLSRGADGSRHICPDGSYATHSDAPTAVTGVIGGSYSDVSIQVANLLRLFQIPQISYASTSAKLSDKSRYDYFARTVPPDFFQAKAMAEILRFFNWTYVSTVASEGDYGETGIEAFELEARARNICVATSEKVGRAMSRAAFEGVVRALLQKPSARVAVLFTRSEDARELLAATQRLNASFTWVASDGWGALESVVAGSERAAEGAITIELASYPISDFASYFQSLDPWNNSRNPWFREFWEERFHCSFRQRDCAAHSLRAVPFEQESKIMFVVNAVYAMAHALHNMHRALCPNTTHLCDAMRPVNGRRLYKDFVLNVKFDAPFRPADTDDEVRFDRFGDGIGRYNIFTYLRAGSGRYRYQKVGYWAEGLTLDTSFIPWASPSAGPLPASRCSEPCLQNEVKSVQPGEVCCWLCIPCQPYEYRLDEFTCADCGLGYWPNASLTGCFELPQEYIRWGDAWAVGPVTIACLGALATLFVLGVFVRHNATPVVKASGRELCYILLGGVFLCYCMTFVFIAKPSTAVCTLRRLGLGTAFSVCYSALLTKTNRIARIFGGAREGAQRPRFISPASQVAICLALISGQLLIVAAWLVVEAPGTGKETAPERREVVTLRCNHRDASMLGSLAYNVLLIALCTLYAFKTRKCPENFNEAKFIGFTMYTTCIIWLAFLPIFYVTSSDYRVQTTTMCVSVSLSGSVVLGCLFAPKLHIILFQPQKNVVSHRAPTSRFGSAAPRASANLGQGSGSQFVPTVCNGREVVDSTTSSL

In data set [1], `NC(=O)c1cc(-c2ccc(OCCCF)cc2F)c2ccc(CN3C(=O)CCC3=O)cc2n1` [FPQCA, 7-((2,5-dioxopyrrolidin-1-yl)methyl)-4-(2-fluoro-4-(3-fluoropropoxy)phenyl)quinoline-2-carboxamide] came in with a share remaining at 1 h, 2 µM of 64.6%. Besides, the “pH stability, percent remaining of the parent molecule” value (“pH stability, percent remaining” below) in data set [2] (pH 5.0, 37 °C) was found to be 91.5%; in data set [2] (pH 7.4, 37 °C), 72.5%; in data set [2] (pH 9.4, 37 °C) it was 76.3%. In addition, the “selectivity for mGlu2 over mGlu3” value on human mGlu3 is given as “excellent selectivity for mGlu2 over mGlu3”. Besides, the logP in the data set “LogP, shake flask method” is 1.99. The IC50 at human mGlu2 came to 1080 ± 1300 nM.
With `[11CH3]Oc1ccc(-c2cc(C(N)=O)nc3cc(CN4C(=O)CCC4=O)ccc23)c(F)c1` [[^11C]QCA, 7-((2,5-dioxopyrrolidin-1-yl)methyl)-4-(2-fluoro-4-[^11C]methoxyphenyl) quinoline-2-carboxamide], the “in vitro specific binding to mGlu2” value on mGlu2 [3] is “moderate-to-high level of in vitro specific binding”. Moreover, the “peak brain uptake in whole brain” value with PgP/Bcrp (PgP/Bcrp knockout mice) is “ca. 0.8 SUV”; in the data set on PgP/Bcrp (wild-type mice), “ca. 0.3 SUV”. Besides, the “increase of whole brain uptake in PgP/Bcrp knockout vs wild-type mice” value in the data set with PgP/Bcrp (calculated based on area under curve) is given as 130%. The “uptake in heart, lungs, liver, pancreas, kidneys and small intestine” value in data set [4] (1 min post injection) is given as more than 3 % ID/g. Moreover, in data set [4] (at 1 min post injection), the “brain uptake, peak value” came to 0.42 % ID/g. For the same compound, the “unchanged [11C]QCA in brain homogenates” value in data set [5] (5 min post injection) was found to be 78%; in data set [5] (20 min post injection) it was 41%; in data set [5] (60 min post injection), 34%. The “unchanged [11C]QCA in plasma” value in [5] (5 min post injection) was found to be 93%; in data set [5] (20 min post injection) it was 88%; in data set [5] (60 min post injection) it was 79%.
Take `[11CH3]Oc1ccc(C2CCN(c3ccn(CC4CC4)c(=O)c3C#N)CC2)cc1` [[^11C]CMDC, 1-(cyclopropylmethyl)-4-(4-[^11C]methoxyphenyl)-piperidin-1-yl-2-oxo-1,2-dihydropyridine-3-carbonitrile]: the peak brain uptake entry in [6] is on record as “ca. 0.6 SUV”.
Turning to `COc1ccc(-c2cc(C(N)=O)nc3cc(CN4C(=O)CCC4=O)ccc23)c(F)c1` [QCA, 7-((2,5-dioxopyrrolidin-1-yl)methyl)-4-(2-fluoro-4-methoxyphenyl)quinoline-2-carboxamide], in [1], the fraction remaining at 1 h, 2 µM is 64.4%. In addition, the “pH stability, percent remaining” value in data set [2] (pH 5.0, 37 °C) amounted to 97.9%; in data set [2] (pH 7.4, 37 °C) it was 50.9%; in [2] (pH 9.4, 37 °C) it was 46.7%. The “interaction with major CNS targets” value with major CNS targets is “no significant interaction”. For the same compound, the “effect on glutamate potency or glutamate maximal response (Schild analysis)” value on human mGlu3 (mGlu3, 41 nM-30 µM QCA) is “no effect”. In addition, the lipophilicity (logP) in “LogP, shake flask method” worked out at 1.27. Moreover, the “activity towards other mGlu receptors” value in the data set on other mGlu receptors is “inactive”. Besides, the “effect of pretreatment on [11C]QCA brain uptake” value in [7] is listed as “failed to show significant reduction of brain uptake”.
With `[11CH3]Oc1c(F)ccc(F)c1C1CCN(c2ccn3c(CC4CC4)nnc3c2Cl)CC1` [compound 2], in the data set on mGlu2 [8], the “mGlu2 selectivity over the other mGlu receptors” value is recorded as “greater than 350 fold”.
In turn, `NC(=O)c1cc(-c2ccc(OCCF)cc2F)c2ccc(CN3C(=O)CCC3=O)cc2n1` [FEQCA, 7-((2,5-dioxopyrrolidin-1-yl)methyl)-4-(2-fluoro-4-(2-fluoroethoxy)phenyl)quinoline-2-carboxamide] gave a share remaining at 1 h, 2 µM in [1] of 70.1%. The “pH stability, percent remaining” value in data set [2] (pH 5.0, 37 °C) stood at 98.5%; in data set [2] (pH 7.4, 37 °C) it was 53.6%; in [2] (pH 9.4, 37 °C), 59.0%. At human mGlu3, the “selectivity for mGlu2 over mGlu3” value is reported as “excellent selectivity for mGlu2 over mGlu3”. Besides, in the data set “LogP, shake flask method”, the logP came out at 1.75. The compound also came in with a 50% inhibitory concentration (IC50) on human mGlu2 of 130 ± 10 nM.
